This note sets out measurements from ChEMBL document CHEMBL1255281, “Effects on gram-negative and gram-positive bacteria mediated by 5-aminolevulinic Acid and 5-aminolevulinic acid derivatives” (2008).

The subject of assay [1] is Escherichia coli. As to the kind of experiment: Antibacterial activity against Escherichia coli K-12 assessed as reduction in microbial viability incubated at 10 mM followed by irradiation at 120 J.cm2 light. Type of assay: functional, organism-based. An outline of the steps: (§1)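 Log-phase cells (OD600 ~0.30) washed twice in PBS (0.1 N, pH 6.5), pelleted, resuspended in freshly made substrate in the same PBS and kept 4 h at 37°C in the dark with shaking. About 5 × 10⁷ bacteria in 2.5 ml were then exposed to white halogen light for 40 min (120 J·cm⁻²). CFU were counted by plating dilutions on Columbia agar. Survival = CFU/ml after PDI ÷ CFU/ml of initial sample; mean of n = 4 ± SD.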

Assay [2] has as its system Escherichia coli. As to the kind of experiment: Induction of photoactive porphyrins in Escherichia coli K-12 at 10 mM exposed to irradiation at 120 J.cm2 light by HPLC. The class given is functional, organism-based. A digest of the protocol:
(§2)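 Cells were loaded 4 h at 37°C in the dark with substrate in PBS (pH 6.5), in parallel with the PDI samples. 10 ml of suspension was pelleted and taken up in ethanol/DMSO/acetic acid (80:20:1). Cells were broken by five 5-s sonication pulses at 0°C and centrifuged. The supernatant was run on HPLC with a gradient (acetate buffer/acetonitrile to methanol/acetonitrile) and fluorescence detection (ex 407, em 620 nm). Total porphyrins are given as pmol·10⁻⁶ CFU.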

In assay [3] the test system is Escherichia coli. The assay is described as follows: Antibacterial activity against Escherichia coli K-12 assessed as reduction in microbial viability incubated at 0.1 mM followed by irradiation at 120 J.cm2 light. Type of assay: functional, organism-based. A digest of the protocol: as §1
Assay [4] concerns Escherichia coli. As to the kind of experiment: Antibacterial activity against Escherichia coli Ti05 assessed as microbial survival fraction incubated at 1 mM followed by irradiation at 120 J.cm2 light relative to untreated control. Type of assay: functional. A digest of the protocol:
as §1

In assay [5] the test system is Escherichia coli. The assay is described as follows: Antibacterial activity against Escherichia coli K-12 assessed as reduction in microbial viability incubated at 40 mM followed by irradiation at 120 J.cm2 light. The class given is functional, organism-based. An outline of the steps: as §1
Assay [6] relates to Escherichia coli. As to the kind of experiment: Antibacterial activity against Escherichia coli K-12 assessed as microbial survival fraction incubated at 0.1 mM followed by irradiation at 120 J.cm2 light relative to untreated control. The class given is functional. A digest of the protocol:
as §1

Assay [7] concerns Escherichia coli. The assay is described as follows: Antibacterial activity against Escherichia coli K-12 assessed as reduction in microbial viability incubated at <40 mM for 4 hrs under dark condition. The class given is functional, organism-based. A digest of the protocol:
(§3)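 Dark toxicity. Washed log-phase cells (OD600 ~0.30, PBS 0.1 N pH 6.5) were held 4 h at 37°C in the dark with shaking in substrate dissolved in the same PBS and were not illuminated. CFU were counted on Columbia agar. Survival = CFU/ml of nonilluminated sample ÷ CFU/ml of initial sample; mean of n = 4 ± SD.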

Assay [8] concerns Escherichia coli. The assay is described as follows: Induction of photoactive porphyrins in Escherichia coli K-12 exposed to irradiation at 120 J.cm2 light by HPLC. The class given is functional, organism-based. An outline of the steps:
as §2

Assay [9] relates to Pseudomonas aeruginosa. As to the kind of experiment: Induction of photoactive porphyrins in Pseudomonas aeruginosa assessed as porphyrin level per 10^-6 CFU microbial load incubated at 1 mM followed by irradiation at 120 J.cm2 light relative to untreated control. The class given is functional. An outline of the steps:
as §2

Assay [10] concerns Staphylococcus aureus. As to the kind of experiment: Antibacterial activity against methicillin resistant Staphylococcus aureus assessed as microbial survival fraction incubated at 10 mM followed by irradiation at 120 J.cm2 light relative to untreated control. Type of assay: functional. A digest of the protocol: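 MRSA grown 48 h on Columbia sheep-blood agar, then overnight in tryptone soy broth at 37°C, brought to OD600 ~0.30 and washed twice in PBS pH 6.5. Cells were held with substrate in PBS for 4 h in the dark at 37°C with shaking. About 5 × 10⁷ bacteria were exposed to halogen white light for 40 min (120 J·cm⁻²). CFU were counted on Columbia agar; survival = N_PDI/N₀; mean of n = 4 ± SD.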

The test system of assay [11] is Staphylococcus aureus. The assay is described as follows: Induction of photoactive porphyrins in methicillin resistant Staphylococcus aureus assessed as porphyrin level per 10^-6 CFU microbial load incubated at 10 mM followed by irradiation at 120 J.cm2 light relative to untreated control. Type of assay: functional. An outline of the steps: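 MRSA was washed in PBS pH 6.5 and held with substrate in PBS for 4 h in the dark at 37°C with shaking; a separate fraction was taken for porphyrin analysis. Pellets were extracted in ethanol/DMSO/acetic acid (80:20:1), sonicated 5 × 5 s at 0°C and centrifuged. Supernatant went to gradient HPLC with fluorescence detection (excitation 407, emission 620 nm). Total porphyrins are expressed as pmol·10⁻⁶ CFU.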

The test system of assay [12] is Escherichia coli. The assay is described as follows: Induction of photoactive porphyrins in Escherichia coli Ti05 assessed as porphyrin level per 10^-6 CFU microbial load incubated at 1 mM followed by irradiation at 120 J.cm2 light relative to untreated control. The class given is functional. A digest of the protocol:
as §2

For assay [13], the system named is Escherichia coli. The assay is described as follows: Induction of photoactive porphyrins in Escherichia coli K-12 assessed as protoporphyrin level exposed to irradiation at 120 J.cm2 light by HPLC. The class given is functional, organism-based. A digest of the protocol:
as §2

In assay [14] the test system is Pseudomonas aeruginosa. The assay is described as follows: Antibacterial activity against Pseudomonas aeruginosa assessed as microbial survival fraction incubated at 1 mM followed by irradiation at 120 J.cm2 light relative to untreated control. Type of assay: functional. An outline of the steps: as §1
Assay [15] deals with Escherichia coli. The assay is described as follows: Antibacterial activity against Escherichia coli K-12 assessed as reduction in microbial viability incubated at 40 mM for 4 hrs under dark condition. Type of assay: functional, organism-based. A digest of the protocol: as §3
Assay [16] has as its system Escherichia coli. The assay is described as follows: Induction of photoactive porphyrins in Escherichia coli K-12 assessed as uroporphyrin level exposed to irradiation at 120 J.cm2 light by HPLC. The class given is functional, organism-based. An outline of the steps:
as §2

The test system of assay [17] is Escherichia coli. As to the kind of experiment: Induction of photoactive porphyrins in Escherichia coli K-12 assessed as porphyrin level per 10^-6 CFU microbial load incubated at 0.1 mM followed by irradiation at 120 J.cm2 light relative to untreated control. Type of assay: functional. A digest of the protocol:
as §2

Assay [18] has as its system Pseudomonas aeruginosa. The assay is described as follows: Antibacterial activity against Pseudomonas aeruginosa assessed as microbial survival fraction incubated at 10 mM followed by irradiation at 120 J.cm2 light relative to untreated control. The class given is functional. A digest of the protocol: as §1
Assay [19] deals with Escherichia coli. The assay is described as follows: Antibacterial activity against Escherichia coli Ti05 assessed as microbial survival fraction incubated at 10 mM followed by irradiation at 120 J.cm2 light relative to untreated control. The class given is functional. A digest of the protocol: as §1
For assay [20], the system named is Escherichia coli. As to the kind of experiment: Induction of photoactive porphyrins in Escherichia coli K-12 assessed as porphyrin level per 10^-6 CFU microbial load incubated at 10 mM followed by irradiation at 120 J.cm2 light relative to untreated control. Type of assay: functional. An outline of the steps: as §2
Assay [21] deals with Escherichia coli. The assay is described as follows: Induction of photoactive porphyrins in Escherichia coli K-12 assessed as porphyrin 7-CP level exposed to irradiation at 120 J.cm2 light by HPLC. The class given is functional, organism-based. A digest of the protocol: as §2
For assay [22], the system named is Escherichia coli. As to the kind of experiment: Induction of photoactive porphyrins in Escherichia coli K-12 assessed as porphyrin 6-CP level exposed to irradiation at 120 J.cm2 light by HPLC. The class given is functional, organism-based. An outline of the steps:
as §2

Assay [23] concerns Escherichia coli. The assay is described as follows: Antibacterial activity against Escherichia coli K-12 assessed as reduction in microbial viability incubated at 30 mM for 4 hrs under dark condition. The class given is functional, organism-based. A digest of the protocol: as §3
The subject of assay [24] is Escherichia coli. As to the kind of experiment: Induction of photoactive porphyrins in Escherichia coli K-12 assessed as porphyrin 5-CP level exposed to irradiation at 120 J.cm2 light by HPLC. The class given is functional, organism-based. A digest of the protocol: as §2
Assay [25] concerns Pseudomonas aeruginosa. The assay is described as follows: Induction of photoactive porphyrins in Pseudomonas aeruginosa assessed as porphyrin level per 10^-6 CFU microbial load incubated at 10 mM followed by irradiation at 120 J.cm2 light relative to untreated control.
The test system of assay [26] is Escherichia coli. The assay is described as follows: Antibacterial activity against Escherichia coli K-12 assessed as microbial survival fraction incubated at 10 mM followed by irradiation at 120 J.cm2 light relative to untreated control. Type of assay: functional. A digest of the protocol: as §1
Assay [27] concerns Escherichia coli. As to the kind of experiment: Induction of photoactive porphyrins in Escherichia coli Ti05 assessed as porphyrin level per 10^-6 CFU microbial load incubated at 10 mM followed by irradiation at 120 J.cm2 light relative to untreated control. Type of assay: functional. A digest of the protocol: as §2

Active and inactive are the calls of the source. No cut-off for these calls is given here.

As to `CCCCCCCCOC(=O)CCC(=O)CN`, in the assay on Escherichia coli [1], the “growth inhibition (GI)” value was “inactive”. Besides, the outcome with Escherichia coli [2] was inactive.

Turning to `CCCCCCOC(=O)CCC(=O)CN`, the “growth inhibition (GI)” value with Escherichia coli [1] is “inactive”. In addition, the outcome with Escherichia coli [2] was inactive.

Take `CCCCCOC(=O)CCC(=O)CN`: the “growth inhibition (GI)” value in the assay with Escherichia coli [1] is “inactive”. Moreover, in the assay on Escherichia coli [2], the result was inactive.

On to `CCCCOC(=O)CCC(=O)CN`, for which the “growth inhibition (GI)” value with Escherichia coli [1] was “Active”. In addition, in the assay on Escherichia coli [2], the result was Active.

With `NCC(=O)CCC(=O)O` [AMINOLEVULINIC ACID], the “growth inhibition (GI)” value in the assay on Escherichia coli [3], in the assay on Escherichia coli [5] and in the assay with Escherichia coli [15] was “Active” each time. The Ratio in the assay with Escherichia coli [4] is 5e-05; with Escherichia coli [6], 0.00048; in the assay with Staphylococcus aureus [10] it was 5e-06; in the assay with Pseudomonas aeruginosa [14] it was 0.0019. Further, the “growth inhibition (GI)” value in the assay with Escherichia coli [7] is “inactive”. Further, the outcome in the assay on Escherichia coli [8], in the assay with Escherichia coli [13] and in the assay with Escherichia coli [16] was Active. Besides, the Activity with Pseudomonas aeruginosa [9] is reported as 34.5 pmol; with Staphylococcus aureus [11], 6.6 pmol; in the assay with Escherichia coli [12], 5.4 pmol; in the assay on Escherichia coli [17], 7.5 pmol.

As to `COC(=O)CCC(=O)CN` [METHYL AMINOLEVULINATE], the Ratio was found to be 0.012 with Pseudomonas aeruginosa [18], 2e-05 in the assay on Escherichia coli [19], 0.00078 in the assay with Staphylococcus aureus [10] and 8.1e-06 in the assay with Escherichia coli [26]. In addition, the “growth inhibition (GI)” value in the assay with Escherichia coli [1] and with Escherichia coli [23] was “Active” throughout. For the same compound, the Activity in the assay with Escherichia coli [20] was found to be 12.5 pmol; in the assay with Staphylococcus aureus [11], 2.5 pmol; in the assay on Pseudomonas aeruginosa [25], 6 pmol; with Escherichia coli [27], 10.2 pmol. Also, the outcome in the assay on Escherichia coli [21], in the assay on Escherichia coli [22], with Escherichia coli [24] and with Escherichia coli [16] was Active.
